Measurements as given in ChEMBL document CHEMBL5046323, “Discovery of Phospholipase D Inhibitors with Improved Drug-like Properties and Central Nervous System Penetrance” (ACS Med Chem Lett, 2022).

What was measured:
[1] = target: Phospholipase D1 (Homo sapiens) (UniProt Q13393); assay: Inhibition of PLD1 in human Calu-1 cells assessed as reduction in d9-phosphobutanol formation by mass spectrometry-based transphosphatidylation assay
[2] = Drug concentration in sc dosed C57BL/6 mouse liver measured after 15 mins by LC-FTICR-MS analysis; format: ADME, organism-based; conditions: read-out: Ct
Method in brief: (§1)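 Mice dosed subcutaneously at 10 mg/kg 15, 30 or 60 min before injection of 1-butanol-d10; tissues (liver, brain) collected 15 min after butanol injection for compound levels.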

[3] = Drug concentration in sc dosed C57BL/6 mouse brain measured after 15 mins by LC-FTICR-MS analysis; format: ADME, organism-based; conditions: read-out: Ct
Method in brief: as §1

[4] = AUClast in sc dosed C57BL/6 mouse by LC-MS/MS analysis; format: ADME, organism-based; parameters: route subcutaneous, time 0 - last; conditions: in vivo
[5] = Tmax in sc dosed C57BL/6 mouse by LC-MS/MS analysis; format: ADME, organism-based; conditions: in vivo
BCRP = assay: Efflux ratio of apparent permeability from basolateral to apical side over apical to basolateral side in dog MDCK-BCRP cells; format: ADME, cell-based, Canis lupus familiaris
[6] = Drug concentration in sc dosed C57BL/6 mouse liver measured after 60 mins by LC-FTICR-MS analysis; format: ADME, organism-based; conditions: read-out: Ct
Method in brief: as §1

Cytochrome P450 2C9 = Cytochrome P450 2C9 (Homo sapiens, UniProt P11712); assay: Inhibition of CYP2C9 (unknown origin); format: ADME
Chain of Cytochrome P450 2C9 (P11712 whole entry): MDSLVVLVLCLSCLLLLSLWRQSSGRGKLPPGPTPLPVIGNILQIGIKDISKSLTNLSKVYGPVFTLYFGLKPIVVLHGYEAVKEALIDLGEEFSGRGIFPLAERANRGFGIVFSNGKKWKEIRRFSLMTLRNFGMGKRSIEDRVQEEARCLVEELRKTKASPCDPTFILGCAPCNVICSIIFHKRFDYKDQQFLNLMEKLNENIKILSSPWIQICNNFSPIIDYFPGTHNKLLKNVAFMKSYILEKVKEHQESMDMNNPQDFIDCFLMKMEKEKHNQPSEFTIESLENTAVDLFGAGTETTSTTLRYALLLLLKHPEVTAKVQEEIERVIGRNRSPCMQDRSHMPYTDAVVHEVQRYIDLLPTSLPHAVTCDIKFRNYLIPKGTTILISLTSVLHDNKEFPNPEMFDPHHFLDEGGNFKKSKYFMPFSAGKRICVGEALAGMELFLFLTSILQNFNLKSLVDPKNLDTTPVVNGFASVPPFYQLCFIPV

Cytochrome P450 2B6 = target: T1, Cytochrome P450 2B6 (Homo sapiens, UniProt P20813); assay: Inhibition of CYP2B6 (unknown origin); format: ADME
T1 sequence (P20813 whole entry): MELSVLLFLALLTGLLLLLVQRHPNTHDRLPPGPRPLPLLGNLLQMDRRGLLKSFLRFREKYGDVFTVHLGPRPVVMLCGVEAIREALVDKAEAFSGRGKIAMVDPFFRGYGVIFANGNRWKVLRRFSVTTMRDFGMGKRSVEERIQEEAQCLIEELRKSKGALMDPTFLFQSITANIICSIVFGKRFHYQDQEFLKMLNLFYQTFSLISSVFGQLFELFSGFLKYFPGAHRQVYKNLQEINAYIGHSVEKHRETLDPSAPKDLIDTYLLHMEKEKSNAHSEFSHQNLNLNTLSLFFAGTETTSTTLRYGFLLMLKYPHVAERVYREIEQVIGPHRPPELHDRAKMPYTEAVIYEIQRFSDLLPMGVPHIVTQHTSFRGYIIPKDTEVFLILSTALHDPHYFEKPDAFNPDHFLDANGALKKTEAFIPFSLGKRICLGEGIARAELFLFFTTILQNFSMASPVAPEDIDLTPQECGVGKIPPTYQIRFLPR

[7] = Plasma protein binding in sc dosed C57BL/6 mouse by LC-MS/MS analysis; format: ADME, organism-based; conditions: in vivo
[8] = Oral bioavailability in rat; format: ADME, organism-based; conditions: in vivo
Method in brief: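 Rat oral PK, average of two experiments with n = 3 rats each; formulation HPMC/Tween.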

[9] = Microsomal stability in human liver microsomes assessed as intrinsic clearance; format: ADME, Microsome; conditions: read-out: CLH
Method in brief: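 Intrinsic clearance (CLint) determined in rat or human liver microsomes.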

[10] = Plasma protein binding in rat assessed as unbound fraction; format: ADME, cell-free
[11] = Unbound brain concentration in sc dosed C57BL/6 mouse measured after 60 mins by LC-FTICR-MS analysis; format: ADME, organism-based; conditions: in vivo, 1 h
Method in brief: as §1

Compound: C[C@@H]1CN(C(=O)[C@H](C)N2CCC(n3c(=O)[nH]c4ccccc43)CC2)C[C@@H](C)N1
- IC50 [1]: 0.006 µM
- concentration at 0.25 h [2]: 4550 ng/g
- concentration at 0.25 h [3]: 83.8 ng/g
- AUC(0-t) [4]: 7990 ng·h/mL
- Tmax [5]: 26.4 min
- efflux ratio (BCRP): 1.2
- concentration at 1 h [6]: 7380 ng/g
- IC50 (Cytochrome P450 2C9): > 10 µM
- IC50 (Cytochrome P450 2B6): > 10 µM
- PPB [7]: 17.2%
- bioavailability [8]: 21%
- CLint scaled [9]: 6 mL/min/kg
- Fu [10]: 10.8%
- Drug uptake(free) [11]: 53.2 nM
